# Source: PubChem (several laboratories)
# TDP2 inh: blocks human TDP2 phosphodiesterase activity; O95551; recombinant TDP2, T5PNP hydrolysis, p-nitrophenol absorbance 415 nm; inhibition, % at 12.8 µM; 370,000 tested, 0.34% active;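 active means inhibition above the mean of all tested compounds plus 3 SD, set per campaign, cut at about 25% in these data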;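 further: 0% = DMSO with enzyme and 100% = buffer with substrate but no TDP2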
#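 Material: recombinant human TDP2; quantity: TDP2 enzyme at 120 nM final; medium: Tris-HCl pH 7.5 with MgCl2; compound: single concentration, 12.8 µM nominal, with 1% DMSO; incubation: 2 h enzyme incubation at 37 °C; signal: epi absorbance; measure: percent inhibition; benchmarks: high control without enzyme, low control DMSO plus TDP2; repeats: singlicate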
# TCR-CD3 inh: inhibitors of human TCR-CD3 interaction | TAMRA-labeled TCR probe fluorescence, biochemical | inhibition, % at 9.4 µM | 360,000 tested, 0.37% active | AID 651800; in the data active means inhibition above about 19%;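 further: recombinant mutant TCR 2C K166C tagged with TAMRA read by polarization; 0% = receptor in buffer alone and 100% = receptor with positive control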
# Apaf-1 inh: blocks human Apaf-1 apoptosome activity; inhibition, % at 20 µM; 330,000 tested, 0.71% active; reconstituted apoptosome caspase-3 activity, DEVD-Rh110 fluorescence; active means inhibition of at least 40% at 20 µM;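 further: plate controls were DMSO wells for no effect and DEVD-CHO caspase inhibitor wells for full effect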
# Target sequence (O14727 whole entry, looked up): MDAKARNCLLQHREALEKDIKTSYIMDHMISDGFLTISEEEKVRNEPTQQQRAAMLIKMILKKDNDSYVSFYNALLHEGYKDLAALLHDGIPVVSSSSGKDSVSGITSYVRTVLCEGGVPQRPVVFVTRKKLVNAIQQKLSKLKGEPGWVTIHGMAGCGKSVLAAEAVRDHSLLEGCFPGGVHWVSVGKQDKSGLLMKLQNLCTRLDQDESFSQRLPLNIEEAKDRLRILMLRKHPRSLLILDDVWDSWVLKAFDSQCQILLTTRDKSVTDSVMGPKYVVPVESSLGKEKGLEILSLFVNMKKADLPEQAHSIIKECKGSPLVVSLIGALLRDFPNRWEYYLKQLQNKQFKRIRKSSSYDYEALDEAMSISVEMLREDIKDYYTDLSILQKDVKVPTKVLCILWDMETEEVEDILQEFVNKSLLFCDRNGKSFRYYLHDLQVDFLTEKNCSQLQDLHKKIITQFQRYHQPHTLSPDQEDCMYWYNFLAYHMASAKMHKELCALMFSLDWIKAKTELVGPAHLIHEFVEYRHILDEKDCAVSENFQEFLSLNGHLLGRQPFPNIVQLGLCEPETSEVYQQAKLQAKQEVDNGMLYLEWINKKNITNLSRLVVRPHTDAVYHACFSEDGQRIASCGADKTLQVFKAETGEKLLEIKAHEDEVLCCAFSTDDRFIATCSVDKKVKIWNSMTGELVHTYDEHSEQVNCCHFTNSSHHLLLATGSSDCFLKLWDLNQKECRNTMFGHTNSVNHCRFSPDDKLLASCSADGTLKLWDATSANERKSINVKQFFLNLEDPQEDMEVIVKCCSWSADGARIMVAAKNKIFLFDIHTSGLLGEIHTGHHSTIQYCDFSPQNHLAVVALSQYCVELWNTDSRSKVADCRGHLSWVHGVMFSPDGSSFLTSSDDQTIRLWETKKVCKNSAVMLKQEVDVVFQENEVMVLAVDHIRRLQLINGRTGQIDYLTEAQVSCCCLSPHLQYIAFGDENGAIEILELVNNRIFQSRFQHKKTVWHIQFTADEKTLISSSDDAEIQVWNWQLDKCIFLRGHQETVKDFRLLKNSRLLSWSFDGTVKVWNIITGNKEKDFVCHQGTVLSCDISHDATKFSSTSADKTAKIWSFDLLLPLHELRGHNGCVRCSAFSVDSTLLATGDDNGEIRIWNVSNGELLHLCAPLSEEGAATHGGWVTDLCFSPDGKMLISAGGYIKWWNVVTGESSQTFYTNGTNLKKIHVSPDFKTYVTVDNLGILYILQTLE
#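 Material: reconstituted apoptosome with Apaf-1, cytochrome c, caspase-9, procaspase-3, dATP. Technique: Rh110 fluorescence intensity. Buffer or medium: pH 7.5 Hepes buffer with CHAPS, BSA, DTT. Times: 30 min plus 50 min, RT.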
# SIAE primary: blocks human sialic acid acetylesterase; Q9HAT2; SIAE FP-Rh probe binding, fluorescence polarization; inhibition, % at 9.66 µM; 370,000 tested, 0.69% active; AID 1053197;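 active means inhibition above a cutoff: mean of compounds within the control limits plus 3 SD of those, cut at about 17% in these data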;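 further: 0% = plate median of compound wells and 100% = probe without SIAE protein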
# PAD4 FP inh: inhibitors of human PAD4; Q9UM07; recombinant PAD4, RCA probe fluorescence polarization; AID 485272; inhibition, % at 6.36 µM; 330,000 tested, 0.41% active;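 active means percent inhibition above a cutoff equal to the mean of all tested compounds plus 3 SD, cut at about 15% in these data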;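 further: 0% = PAD4 with RCA probe and DMSO and 100% = probe without PAD4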
# GSTO1 counter: GSTO1 inhibition, counter-screen for RBBP9 inhibitors. 300,000 tested, 1.1% active. inhibition, % at 5.96 µM. P78417. recombinant GSTO1, activity-based probe fluorescence polarization;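 active means inhibition above the campaign mean inhibition plus 3 SD, cut at about 35% in these data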;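 further: 0% = GSTO1-1 with DMSO and 100% = wells lacking GSTO1-1 enzyme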
# SIAE confirm: human SIAE inhibition, confirmation | shares compounds with SIAE primary | SIAE FP-Rh activity-based probe, fluorescence polarization | inhibition, % at 9.66 µM | 2,300 tested, 13% active;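 active means mean inhibition of the replicates above the hit cutoff set in the primary screen, cut at about 17% in these data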;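 further: 0% = SIAE with DMSO and probe and 100% = probe without SIAE; inhibitors lower polarization as more probe stays unbound to SIAE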
# An asterisk follows results filed as active; / = no result shown. The list is not random: actives were taken first. Their share in the collection is about 2.4%.
SMILES,TDP2 inh,TCR-CD3 inh,Apaf-1 inh,SIAE primary,PAD4 FP inh,GSTO1 counter,SIAE confirm
Cc1ccc(S(=O)(=O)Nc2ccc(N3CCCCC3)cc2)cc1,11,-2,10,3,-6,16,/
Cc1ccc(C(=O)NCc2cccc(C(F)(F)F)c2)cc1S(=O)(=O)N1CCCCC1,-9,4,17,25*,/,/,3
COc1ccc(NC(=O)c2cccc(N3C(=O)c4ccc(C(=O)Nc5ccc(OC)c(O)c5)cc4C3=O)c2)cc1O,-16,1,-5,23*,-1,13,5
NC(=O)c1ncn([C@@H]2O[C@H](C(=O)N[C@H](Cc3c[nH]c4ccccc34)C(=O)N3CCN(C(=O)N4CCCCC4)CC3)[C@@H](O)[C@H]2O)n1,1,3,/,17*,/,/,8
Cc1cc(C)nc(N/N=C/c2cccc([N+](=O)[O-])c2)n1,-11,-2,-14,-6,-1,-5,/
COC(=O)C1=NN(C(=O)c2cccc(Cl)c2)C(O)(C(C)(C)C)C1 (stereo not given),-11,6,/,24*,0,-6,0
CCCC(=O)NC(c1ccc(C(C)C)cc1)c1ccc2cccnc2c1O (stereo not given),-8,-3,-10,10,-2,-2,/
CCC(=O)NC(c1ccco1)c1cc(Br)c2cccnc2c1O (stereo not given),6,-2,/,19*,/,/,11
C/C(=N\OCC(=O)N/N=C/c1ccccc1)c1cccs1,4,5,5,1,-3,-1,/
O=C1CSC(=S)N1N=Cc1c[nH]c2ccc(Br)cc12,4,-10,/,-14,/,/,/
S=C(NCC1CCCO1)Nc1ccccc1 (stereo not given),-2,4,-4,21*,-7,-4,0
Nc1ccc2nc(-c3ccccn3)[nH]c2c1,-6,1,21,51*,-9,24,9
COCCNC(=O)c1cccc(OC2CCN(Cc3ccc(C(=O)OC)cc3)CC2)c1,-13,-4,-13,51*,0,4,1
Cc1nnc(N(C)C(=O)c2ccccn2)s1,3,3,-10,32*,-2,-1,4
CC(C)c1ccc(NC(=O)COC(=O)CC2CCCC2)cc1,2,-3,17,20*,-2,/,-1
CCC(=O)NC(c1ccc(Cl)cc1Cl)c1ccc2cccnc2c1O (stereo not given),-1,3,19,19*,-1,-12,15
Cc1ccc(Cc2c(-c3cccc(Br)c3)nc3ccc(Cl)cn23)cc1,1,-14,/,-2,/,/,/
Cn1cccc1/C=N/NC(=O)c1cc2ccccc2cc1O,-9,-2,11,17*,-7,21,1
O=c1c2ccccc2c2ccccc2c(=O)n1-c1ccccc1,9,-1,-3,-1,-1,7,/
COc1ccccc1NC(=O)c1cc(S(=O)(=O)NCc2ccccc2)ccc1F,-8,7,13,-12,2,13,/
Nc1ncnc2c1ncn2[C@@H]1O[C@H](C(=O)N[C@@H](CO)c2ccccc2)[C@@H](O)[C@H]1O,-5,8,/,17*,/,/,19*
CC12CC3(C)CC(C)(C1)CC(C(N)=O)(C2)C3,-5,-7,6,-2,-4,7,/
CCOc1ccc(-n2c(C)cc(/C=N/NC(=O)C(N)=O)c2C)cc1,2,5,11,20*,-6,10,-1
COC(=O)N1C[C@H](OCc2cn(-c3ccc(OC)cc3)nn2)[C@H]2C[C@@H]1c1ccccc1O2,2,4,/,3,/,/,/
Cc1ccccc1C(=O)N1CCc2ccccc2C1,1,-6,11,11,0,4,/
SMILES,TDP2 inh,TCR-CD3 inh,Apaf-1 inh,SIAE primary,PAD4 FP inh,GSTO1 counter,SIAE confirm
COc1cc(/C=C/c2ccc3c(Br)cc(Br)c(O)c3n2)ccc1O,-8,0,/,28*,1,9,-5
COc1ccc(/C(C)=N/OCC(=O)N=Nc2c(O)[nH]c3ccccc23)cc1,7,1,-6,21*,-4,1,0
O=S(=O)(Nc1ccc(Cl)cc1NS(=O)(=O)c1ccccc1)c1ccccc1,10,7,/,0,/,/,/
O=C(Nc1cc2c3c(c1)CC(=O)N3CCC2)C1CCCCC1,6,-2,7,-3,0,3,/
CCc1ccccc1NNC(=O)c1snnc1C,3,2,-2,17*,8,14,4
CCOc1cc(N(CC)CC)ccc1/C=C(/C#N)c1nc2ccccc2[nH]1,2,-7,-46,27*,-3,-1,6
CC(C)Cc1nnc(NS(=O)(=O)c2ccc(Cl)cc2)s1,0,-2,7,27*,2,-4,0
C=CCc1ccccc1OCC(O)CN1CCN(c2ccc(OC)cc2)CC1 (stereo not given),-6,3,6,7,-7,-4,/
COc1cc(CNCCN2CCOCC2)ccc1OCc1cccc(Cl)c1,8,-15,-2,17*,-1,6,-6
CC(=O)c1ccc(N2Cc3ccccc3/C2=N\C(=O)Nc2ccccc2)cc1,-7,5,10,26*,-1,-3,2
O=C(Cn1c(=S)[nH]c2ncccc2c1=O)NCCc1ccccc1,-19,-8,-12,36*,-1,8,-3
CC/C(Cc1ccccc1)=N/NC(=O)c1cccc(Br)c1,0,5,-1,18*,1,-3,0
Cc1cc(C)c(OCCCCN(C)Cc2ccccc2)c(C)c1,0,0,9,-5,0,1,/
CCOC(=O)CSc1nc2ccc(NC(=O)CSc3nnnn3Cc3ccccc3)cc2s1,7,-1,3,-2,-3,-9,/
COc1ccc(OC)c(C2C(C#N)=C(N)Oc3cc(C)[nH]c(=O)c32)c1 (stereo not given),-3,-2,7,-1,-1,7,/
Cc1ccc(-c2nn(CCC#N)cc2C=C(C#N)C#N)cc1,3,-3,9,-1,0,8,/
CC1CC(C)CN(S(=O)(=O)c2ccc3c(c2)oc(=O)n3CC(=O)NCCCOC(C)C)C1 (stereo not given),-8,8,-4,18*,-1,4,-3
COC(=O)CCN(C(=O)c1ccc(N2CCCC2)c([N+](=O)[O-])c1)c1ccccn1,-6,-3,3,-3,-2,9,/
COc1ccc(-c2csc(NCc3ccco3)n2)cc1C,/,/,9,/,-10,-8,/
CCOc1ccccc1N(CC)C(=O)Cn1ncc2c(=O)oc3ccccc3c21,3,-6,-6,-3,0,0,/
OCCc1ccc(NCCc2cccs2)cc1,-7,-3,/,2,/,/,/
O=C(COC(=O)C1COc2ccccc2O1)NC1CCS(=O)(=O)C1 (stereo not given),-4,6,-5,1,3,-1,/
